In ChEMBL document CHEMBL1124462, “Synthesis, DNA binding, and biological evaluation of synthetic precursors and novel analogues of netropsin” (J Med Chem, 1989):
≈ marks a conversion by molar mass, not a printed value.

Key:
[1] = system: Nucleic Acid; assay: Association constant against the polynucleotide poly (dA-dT).; format: nucleic-acid assay
Summary of the method: (§1)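 Competition with ethidium bromide binding at 25 °C in 0.01 M cacodylate buffer, pH 7.0, with 1.26 μM ethidium bromide and 1 μM polynucleotide. Bound ethidium is estimated from its fluorescence increase (V = 34 for poly(dA-dT), 25 for poly(dG-dC)). IC50 for 50% ethidium displacement comes from a fitted competition sigmoid. Kapp is calculated from IC50 assuming a binding size of four base pairs.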

[2] = system: Nucleic Acid; assay: Ratio of association constant of poly (dA-dT) and poly (dG-dC); format: nucleic-acid assay
Summary of the method: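 Kapp for poly(dA-dT) and for poly(dG-dC) is each determined by ethidium bromide competition in 0.01 M cacodylate, pH 7.0, 25 °C, with 1.26 μM ethidium and 1 μM polynucleotide. IC50 comes from a fitted competition sigmoid and is converted to Kapp assuming a four-base-pair binding size. The ratio is taken between the two polynucleotides.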

[3] = system: Nucleic Acid; assay: Association constant against polynucleotide poly (dG-dC); format: nucleic-acid assay; summary of the method: as §1
[4] = system: Vero; assay: Minimum cytotoxic concentration required to cause a microscopically detectable alteration of normal cell morphology and show antiviral activity in african green monkey (Vero B) cells; format: functional; details: Chlorocebus sabaeus
[5] = system: Raji; assay: Dose required to inhibit Human B-Lymphoblast (Raji) cell proliferation by 50%; format: functional; details: read-out: CD50 (the source's name)
[6] = system: FM3A; assay: In vitro inhibition of FM3A (murine mammary carcinoma) cell proliferation.; format: functional; details: Mus musculus, read-out: CD50 (the source's name)
[7] = system: HeLa; assay: Minimum inhibitory concentration required to reduce Coxsackie virus B4 induced cytopathogenicity by 50% in HeLa cells; format: functional; details: Homo sapiens
Summary of the method: (§2)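 Cell cultures (PRK, HeLa or Vero B) are infected at 100 × CCID50. Cytopathogenicity is recorded once it reaches completion in the untreated virus-infected controls. The minimum inhibitory concentration is given in μg/mL.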

[8] = system: HeLa; assay: Minimum cytotoxic concentration required to cause a microscopically detectable alteration of normal cell morphology and show antiviral activity in HeLa cells; format: functional; details: Homo sapiens
Summary of the method: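 HeLa cell cultures exposed to compound for the same duration as the antiviral assay, then examined microscopically. The minimum cytotoxic concentration is the lowest level causing detectable alteration of normal cell morphology. Values are in μg/mL.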

[9] = system: L1210; assay: Dose required to inhibit Murine leukemia (L1210) cell proliferation by 50%; format: functional; details: Mus musculus, read-out: CD50 (the source's name)
[10] = system: Human alphaherpesvirus 2; assay: Minimum inhibitory concentration required to reduce herpes simplex virus-2(G) induced cytopathogenicity by 50% in primary rabbit kidney cells (PRK); format: functional; summary of the method: as §2
[11] = system: Human alphaherpesvirus 1; assay: Minimum inhibitory concentration required to reduce herpes simplex virus-1 (KOS) induced cytopathogenicity by 50% in primary rabbit kidney cells(PRK); format: functional; summary of the method: as §2
[12] = system: Vesicular stomatitis virus; assay: Minimum inhibitory concentration required to reduce vesicular stomatitis virus induced cytopathogenicity by 50% in primary rabbit kidney cells (PRK); format: functional
[13] = organism: Oryctolagus cuniculus; assay: Minimum cytotoxic concentration required to cause a microscopically detectable alteration of normal cell morphology and show antiviral activity in primary rabbit kidney (PRK) cells; format: functional
[14] = Dose required to inhibit Human T-Lymphoblast (Molt/4F) cell proliferation by 50%; format: functional; details: read-out: CD50 (the source's name)
[15] = system: Sindbis virus; assay: Minimum inhibitory concentration required to reduce Sindbis virus induced cytopathogenicity by 50% in african green monkey (VeroB) cells; format: functional; summary of the method: as §2
[16] = system: Vero; assay: Minimum inhibitory concentration required to reduce parainfluenza virus-3 induced cytopathogenicity by 50% in african green monkey (VeroB) cells; format: functional, Human respirovirus 3; details: Chlorocebus sabaeus; summary of the method: as §2
[17] = system: Mammalian orthoreovirus 1; assay: Minimum inhibitory concentration required to reduce reovirus-1 induced cytopathogenicity by 50% in african green monkey (VeroB)cells; format: functional; summary of the method: as §2
[18] = system: Semliki Forest virus; assay: Minimum inhibitory concentration required to reduce semliki forest virus induced cytopathogenicity by 50% in african green monkey (VeroB) cells; format: functional; summary of the method: as §2
[19] = system: Vero; assay: Minimum inhibitory concentration required to reduce Coxsackie virus B4 induced cytopathogenicity by 50% in african green monkey (VeroB) cells; format: functional, Coxsackievirus B4; details: Chlorocebus sabaeus; summary of the method: as §2

Cn1cc(NC(=O)c2cc(NC(=O)c3cc(NC=O)cn3C)cn2C)cc1C(=O)NCCC(=N)N
K app [1]: 8.5e+07 M⁻¹
Ratio [2]: 3400
K app [3]: 25000 M⁻¹

COC(=O)c1ccc([N+](=O)[O-])n1C
MCC [4]: 400 µg/mL
CC50 [5]: 62.4 µg/mL (≈ 339 µM)
CC50 [6]: 84.7 µg/mL (≈ 460 µM)
MIC [7]: > 400 µg/mL
MCC [8]: 400 µg/mL
CC50 [9]: 28 µg/mL (≈ 152 µM)
MIC [10]: > 400 µg/mL
MIC [11]: > 400 µg/mL
MIC [12]: > 400 µg/mL
MCC [13]: >400 µg/mL
CC50 [14]: 66 µg/mL (≈ 358 µM)
MIC [15]: > 400 µg/mL
MIC [16]: > 100 µg/mL
MIC [17]: > 200 µg/mL
MIC [18]: > 400 µg/mL
MIC [19]: > 200 µg/mL

CC(NC(=O)c1cc(NC(=O)c2cc(NC(=O)CNC(=N)N)cn2C)cn1C)C(=O)NC(C)C(=O)OC(C)(C)C (stereo not drawn)
MCC [4]: > 400 µg/mL
CC50 [5]: 54.7 µg/mL (≈ 97.7 µM)
CC50 [6]: > 100 µg/mL
MIC [7]: > 400 µg/mL
MCC [8]: > 400 µg/mL
CC50 [9]: > 100 µg/mL
K app [1]: 4400 M⁻¹
Ratio [2]: 6.29
MIC [10]: > 200 µg/mL
MIC [11]: > 200 µg/mL
MIC [12]: > 200 µg/mL
MCC [13]: >200 µg/mL
CC50 [14]: > 100 µg/mL
MIC [15]: > 400 µg/mL
MIC [16]: > 400 µg/mL
MIC [17]: > 200 µg/mL
MIC [18]: > 400 µg/mL
K app [3]: 700 M⁻¹
MIC [19]: > 400 µg/mL

Cn1c(C(=O)NCCC(=N)N)ccc1[N+](=O)[O-]
MCC [4]: > 400 µg/mL
CC50 [5]: > 50 µg/mL
MIC [7]: > 400 µg/mL
MCC [8]: > 400 µg/mL
CC50 [9]: > 50 µg/mL
K app [1]: < 100 M⁻¹
MIC [10]: > 100 µg/mL
MIC [11]: > 200 µg/mL
MIC [12]: > 400 µg/mL
MCC [13]: >400 µg/mL
CC50 [14]: > 50 µg/mL
MIC [15]: > 200 µg/mL
MIC [16]: 100 µg/mL (≈ 418 µM)
MIC [17]: > 100 µg/mL
MIC [18]: > 200 µg/mL
K app [3]: < 100 M⁻¹
MIC [19]: > 100 µg/mL

Cn1cc([N+](=O)[O-])cc1C(=O)O
MCC [4]: > 400 µg/mL
CC50 [5]: > 100 µg/mL
CC50 [6]: > 100 µg/mL
MIC [7]: > 400 µg/mL
MCC [8]: > 400 µg/mL
CC50 [9]: > 100 µg/mL
MIC [10]: > 400 µg/mL
MIC [11]: > 400 µg/mL
MIC [12]: > 400 µg/mL
MCC [13]: >400 µg/mL
CC50 [14]: > 100 µg/mL
MIC [15]: > 400 µg/mL
MIC [16]: > 400 µg/mL
MIC [17]: > 400 µg/mL
MIC [18]: > 400 µg/mL
MIC [19]: > 200 µg/mL

Cn1cc(NC(=O)c2cc([N+](=O)[O-])cn2C)cc1C(=O)O
MCC [4]: > 400 µg/mL
CC50 [5]: > 100 µg/mL
CC50 [6]: > 100 µg/mL
MIC [7]: > 400 µg/mL
MCC [8]: > 400 µg/mL
CC50 [9]: > 100 µg/mL
MIC [10]: > 400 µg/mL
MIC [11]: > 400 µg/mL
MIC [12]: > 400 µg/mL
MCC [13]: >400 µg/mL
CC50 [14]: > 100 µg/mL
MIC [15]: > 400 µg/mL
MIC [16]: > 200 µg/mL
MIC [17]: > 400 µg/mL
MIC [18]: > 400 µg/mL
MIC [19]: 150 µg/mL (≈ 513 µM)

CC(NC(=O)c1cc(NC(=O)c2cc(NC(=O)CNC(=N)N)cn2C)cn1C)C(=O)O (stereo not drawn)
MCC [4]: > 200 µg/mL
CC50 [5]: > 100 µg/mL
CC50 [6]: > 100 µg/mL
MIC [7]: > 200 µg/mL
MCC [8]: > 200 µg/mL
CC50 [9]: > 100 µg/mL
K app [1]: < 100 M⁻¹
MIC [10]: > 200 µg/mL
MIC [11]: > 200 µg/mL
MIC [12]: > 200 µg/mL
MCC [13]: >200 µg/mL
CC50 [14]: > 100 µg/mL
MIC [15]: > 200 µg/mL
MIC [16]: > 200 µg/mL
MIC [17]: > 200 µg/mL
MIC [18]: > 200 µg/mL
K app [3]: < 100 M⁻¹
MIC [19]: > 200 µg/mL

Cn1cc(NC(=O)CNC(=N)N)cc1C(=O)NCCCNCCCCN
MCC [4]: > 400 µg/mL
CC50 [5]: > 200 µg/mL
CC50 [6]: > 200 µg/mL
MIC [7]: > 400 µg/mL
MCC [8]: > 400 µg/mL
CC50 [9]: > 200 µg/mL
Ratio [2]: 5.26
MIC [10]: > 400 µg/mL
MIC [11]: > 400 µg/mL
MIC [12]: > 400 µg/mL
MCC [13]: >400 µg/mL
CC50 [14]: > 200 µg/mL
MIC [15]: > 400 µg/mL
MIC [16]: > 200 µg/mL
MIC [17]: > 200 µg/mL
MIC [18]: > 400 µg/mL
MIC [19]: > 400 µg/mL

Cn1cc([N+](=O)[O-])cc1C(=O)NCCC(=N)N
MCC [4]: > 400 µg/mL
CC50 [5]: > 50 µg/mL
MIC [7]: > 400 µg/mL
MCC [8]: > 400 µg/mL
CC50 [9]: > 50 µg/mL
K app [1]: < 100 M⁻¹
MIC [10]: > 200 µg/mL
MIC [11]: > 200 µg/mL
MIC [12]: > 400 µg/mL
MCC [13]: >400 µg/mL
CC50 [14]: > 50 µg/mL
MIC [15]: > 200 µg/mL
MIC [16]: > 200 µg/mL
MIC [17]: > 200 µg/mL
MIC [18]: > 200 µg/mL
K app [3]: < 100 M⁻¹
MIC [19]: > 200 µg/mL

Cn1cc(NC(=O)c2cc([N+](=O)[O-])cn2C)cc1C(=O)NCCCNCCCCN
MCC [4]: > 400 µg/mL
CC50 [5]: > 100 µg/mL
MIC [7]: > 400 µg/mL
MCC [8]: > 400 µg/mL
CC50 [9]: > 100 µg/mL
K app [1]: 440000 M⁻¹
Ratio [2]: 5.37
MIC [10]: > 200 µg/mL
MIC [11]: > 200 µg/mL
MIC [12]: > 100 µg/mL
MCC [13]: >200 µg/mL
CC50 [14]: > 100 µg/mL
MIC [15]: > 400 µg/mL
MIC [16]: > 200 µg/mL
MIC [17]: > 200 µg/mL
MIC [18]: > 400 µg/mL
K app [3]: 82000 M⁻¹
MIC [19]: > 200 µg/mL

COC(=O)c1cc(NC(=O)c2cc([N+](=O)[O-])cn2C)cn1C
MCC [4]: > 40 µg/mL
CC50 [5]: > 100 µg/mL
CC50 [6]: > 100 µg/mL
MIC [7]: > 40 µg/mL
MCC [8]: > 40 µg/mL
CC50 [9]: > 100 µg/mL
MIC [10]: > 10 µg/mL
MIC [11]: > 10 µg/mL
MIC [12]: > 40 µg/mL
MCC [13]: >40 µg/mL
CC50 [14]: > 100 µg/mL
MIC [15]: > 10 µg/mL
MIC [16]: > 10 µg/mL
MIC [17]: > 10 µg/mL
MIC [18]: > 10 µg/mL
MIC [19]: > 10 µg/mL
